The source of these data is ChEMBL document CHEMBL2202989, “New adamantane phenylalkylamines with σ-receptor binding affinity and anticancer activity, associated with putative antagonism of neuropathic pain” (J Med Chem, 2012).

Structures are written as SMILES.

For data set [1], the system named is BXPC-3. Briefly: Cell cycle arrest in human BxPC3 cells assessed as accumulation at G2 phase at 0.5 uM after 24 hrs using propidium iodide staining by FACS analysis (reference value: 12 %). The data set is classed as functional. In short, it runs like this:
(§1)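 Cells were plated 24 h before treatment and exposed for 24 h at final 0.5, 5, 15 and 50 μM in 0.5% DMSO, against vehicle-treated controls. Cells were then trypsinised and fixed in cold ethanol for 3 h at 4 °C. They were stained in a mix of RNase (200 μg/mL) and PI (1 mg/mL) for 45 min at room temperature in the dark. Flow cytometry used 488 nm excitation and 10 000 gated cells. Phase percentages were assigned from DNA content.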

In data set [2] the test system is BXPC-3. Briefly: Cell cycle arrest in human BxPC3 cells assessed as accumulation at S phase at 0.5 uM after 24 hrs using propidium iodide staining by FACS analysis (reference value: 33 %). The data set is classed as functional. The essentials:
as §1
A general note: A flow cytometer gives signals particle by particle.

Data set [3] deals with BXPC-3. Briefly: Cell cycle arrest in human BxPC3 cells assessed as accumulation at G1 phase at 5 uM after 24 hrs using propidium iodide staining by FACS analysis (reference value: 41 %). The format is functional. The essentials:
as §1

Data set [4] relates to Mus musculus. Briefly: Toxicity in SCID mouse assessed as mortality at 40 to 55 mg/kg, ip for 2 to 3 weeks. As to conditions: in vivo. The data set is classed as organism-based. Set-up: route intraperitoneal. The essentials: (§2)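 CD-1 (male and female) and SCID mice dosed ip at 40−55 mg/kg in 5% Tween 80 for chronic 2−3 week regimens. Deaths and body weight loss compared with vehicle (Tween 80 or Cremophor) and reference-drug groups. Weight loss, neurological, behavioral and dietary changes recorded as toxicity signs.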

Data set [5] deals with Mus musculus. The experiment in a line: Toxicity in CD1 mouse assessed as mortality at 40 to 55 mg/kg, ip for 2 to 3 weeks. The data set is classed as organism-based. Set-up: route intraperitoneal. As to conditions: in vivo. In short, it runs like this:
as §2

For data set [6], the system named is BXPC-3. The experiment in a line: Cell cycle arrest in human BxPC3 cells assessed as accumulation at sub G1 phase at 0.5 uM after 24 hrs using propidium iodide staining by FACS analysis (reference value: 9 %). The data set is classed as functional. The essentials:
as §1

Data set [7] deals with PC-3. Briefly: Antitumor activity against human PC3 cells xenografted in SCID mouse assessed as tumor growth inhibition at 55 mg/kg, ip administered 5 consecutive days in a week for two cycles measured after 2 cycles relative to control. The data set is classed as functional. As to conditions: PC-3, ip, route intraperitoneal, read-out: TGI. The essentials: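 PC3 xenografts were grown in SCID mice (10^6 cells per inoculum), 14 mice (28 tumors) per group, dosed ip from about 100 mm3. The test agent was given in 5% Tween 80; paclitaxel was given in Cremophor diluted in saline, with a vehicle of 1:1 ethanol/Cremophor diluted 1:3 in saline. Volume and %ΔT/ΔC were derived from caliper readings twice weekly. Occurrence of primary tumors and of axillary and bone metastases was scored (n = 7). Two-tailed t test.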
(In general: Xenograft models place foreign cells or tissue in a host animal.)

Data set [8] concerns OVCAR-5. The experiment in a line: Antitumor activity against human OVCAR5 cells xenografted in SCID mouse assessed as bone metastasis at 55 mg/kg, ip administered 5 consecutive days in a week for two cycles measured after 2 cycles relative to control. The data set is classed as functional. As to conditions: OVCAR-5, ip, route intraperitoneal, read-out: TGI. In short, it runs like this:
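SCID mice carried OVCAR5 xenografts (10^6 cells per inoculum), 16 mice (32 tumors) per group, with ip dosing in 5% Tween 80 from a tumor volume of about 100 mm3. Caliper volume was measured twice weekly and %ΔT/ΔC derived. At termination, primary tumors were weighed and secondary metastases were scored at axillary and bone sites (n = 7−8). Two-tailed t test.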

The subject of data set [9] is DU-145. Briefly: Antitumor activity against human DU145 cells xenografted in SCID mouse assessed as tumor growth inhibition at 55 mg/kg, ip administered 5 consecutive days in a week for two cycles measured after 2 cycles relative to control. The format is functional. As to conditions: DU-145, ip, route intraperitoneal, read-out: TGI. In short, it runs like this:
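DU145 xenografts were grown in SCID mice from 10^6-cell inocula, with at least 30 animals in total. Treatment started ip at a mean tumor volume of about 100 mm3. The test agent was given in 5% Tween 80; paclitaxel was dissolved in Cremophor and diluted in saline. Caliper volumes were taken twice weekly and %ΔT/ΔC calculated; two-tailed t test.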

Data set [10] concerns BXPC-3. Briefly: Antitumor activity against human BxPC3 cells xenografted in SCID mouse assessed as tumor growth inhibition at 50 mg/kg, ip administered 3 consecutives days per week for one cycle relative to control. The data set is classed as functional. Conditions: BXPC-3, ip, route intraperitoneal, read-out: TGI.
Data set [11] concerns BXPC-3. Briefly: Antitumor activity against human BxPC3 cells xenografted in SCID mouse assessed as tumor growth inhibition at 45 mg/kg, ip administered 3 consecutives days per week for three cycles measured after 3 cycles relative to control. The data set is classed as functional. As to conditions: BXPC-3, ip, route intraperitoneal, read-out: TGI. In short, it runs like this: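 BxPC3 xenografts were grown in SCID mice from inocula of 10^6 exponentially growing cells, with 10 mice (20 tumors) per group. Treatment started ip once tumors averaged about 100 mm3. The test agent was given in 5% Tween 80 and gemcitabine in water for injection. Tumor volume was measured by caliper twice weekly and %ΔT/ΔC was computed; two-tailed Student's t test.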

For data set [12], the system named is PC-3. The experiment in a line: Induction of apoptosis in human PC3 cells assessed as cleaved caspase3 containing cells at 50 uM by antibody-based FACS analysis (reference value: 3.2%). The data set is classed as functional.
In data set [13] the test system is PC-3. The experiment in a line: Induction of apoptosis in human PC3 cells assessed as cleaved caspase3 containing cells at 5 uM by antibody-based FACS analysis (reference value: 3.2 %). The format is functional.
For data set [14], the system named is PC-3. The experiment in a line: Induction of apoptosis in human PC3 cells assessed as late apoptosis at 5 uM using annexin V/7-AAD by FACS analysis (reference value: 3 %). The format is functional.
The subject of data set [15] is PC-3. Briefly: Induction of apoptosis in human PC3 cells assessed as early apoptosis at 0.5 uM using annexin V/7-AAD by FACS analysis (reference value: 5 %). The data set is classed as functional.
For data set [16], the system named is PC-3. The experiment in a line: Induction of apoptosis in human PC3 cells assessed as early apoptosis at 5 uM using annexin V/7-AAD by FACS analysis (reference value: 5 %). The data set is classed as functional. In short, it runs like this: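 Cells plated 24 h before treatment, then exposed 24 h to 0.5, 5, 15 or 50 μM compound (final DMSO 0.5%); vehicle controls included. Cells scraped and stained with annexin V-FITC and 7-AAD for 15 min on ice in the dark. Flow cytometry with 488 nm excitation, 10,000 gated cells. Early apoptosis was annexin V+/7-AAD−, late was annexin V+/7-AAD+.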

The subject of data set [17] is PC-3. Briefly: Induction of apoptosis in human PC3 cells assessed as healthy cells at 5 uM using annexin V/7-AAD by FACS analysis (reference value: 91 %). The format is functional.
Data set [18] relates to IGROV-1. Briefly: Induction of apoptosis in human IGROV1 cells assessed as healthy cells at 5 uM using annexin V/7-AAD by FACS analysis (reference value: 86 %). The data set is classed as functional.
Data set [19] deals with PC-3. Briefly: Cell cycle arrest in human PC3 cells assessed as accumulation at S phase at 0.5 uM after 24 hrs using propidium iodide staining by FACS analysis (reference value: 42 %). The data set is classed as functional.
Data set [20] deals with PC-3. Briefly: Cell cycle arrest in human PC3 cells assessed as accumulation at G1 phase at 5 uM after 24 hrs using propidium iodide staining by FACS analysis (reference value: 36 %). The data set is classed as functional.
In data set [21] the test system is IGROV-1. Briefly: Cell cycle arrest in human IGROV1 cells assessed as accumulation at G1 phase at 15 uM after 24 hrs using propidium iodide staining by FACS analysis (reference value: 27 %). The format is functional. In short, it runs like this:
as §1

Data set [22] concerns BXPC-3. The experiment in a line: Cell cycle arrest in human BxPC3 cells assessed as accumulation at >G2/M phase at 15 uM after 24 hrs using propidium iodide staining by FACS analysis (reference value: 6 %). The format is functional. In short, it runs like this:
as §1

With `CN1CCN(CCCc2ccc(C(c3ccccc3)C34CC5CC(CC(C5)C3)C4)cc2)CC1` (configuration not stated), the Activity is listed as 11% in [1]; 31% in [2]; 53% in data set [3]; “Non-toxic” in [4]; “Non-toxic” in data set [5]; 11% in data set [6]. Besides, the Activity in data set [12] worked out at 4%; in data set [13], 2%; in data set [14], 2%; in data set [15], 3%; in data set [16], 5%; in [17], 92%. Also, the Activity was 83% in data set [18]; 38% in data set [19]; 36% in [20]; 23% in [21]; 5% in [22]. For the same compound, the inhibition in vivo at 55 mg/kg was determined as 48% in data set [7], 25% in data set [8] and 71.4% in data set [9]. The inhibition in vivo at 50 mg/kg in data set [10] came to 41.6%. Further, the inhibition in vivo at 45 mg/kg in data set [11] was determined as 37.2%.
